Screening data deposited in PubChem by several laboratories.
Sampled rows, rich in hits. Any-hit rate of the full collection: about 0.72%.
GSK3beta inhib = inhibitors of human GSK3beta kinase; P49841; actives 0.038% (n = 300,000); GST-GSK3beta kinase, ADP-Glo luminescence, 60 min; active compounds read low; activity score (negative = inhibition), % at 10 µM;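 active = more than half of replicate wells score below -50%, meaning over 50% inhibition versus plate controls; inconclusive = some replicates but at most half score below -50%; inactive = no replicate scores below -50%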
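test system = GST-tagged human GSK3beta kinase, cell-free | reagent = 25 µM ATP with peptide substrate | dosing = one dose of 10 µM per compound | schedule = 60 min reaction, RT | detection = luminescent ADP-Glo measurement of ADP formed | control set = DMSO neutral wells and GW8510 at 20 µM as positive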
STK33 kinase inh = inhibitors of human STK33 kinase | AID 2661 | purified STK33, MBP phosphorylation, ADP-Glo luminescence | Q9BYT3 | inhibition, % at 10 µM | actives 0.073% (n = 320,000);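 active = inhibition at or above 25%, using the most active replicate where run in duplicate; inactive = inhibition below 25%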
Yeast superoxide = caloric restriction mimetics inhibiting age-related superoxide in yeast. S. cerevisiae aged cells, superoxide DHE fluorescence; active compounds read low. superoxide response (% of plate mean), % at 10 µM. actives 0.18% (n = 330,000). AID 2690;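 active = superoxide response under a set limit, about three screen SD below normal, cut at about 65% in these data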;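 also: yeast aged for seven days with compound at 30 °C before DHE staining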
GSK3A inh = blocks human GSK-3 alpha kinase. P49840. ADP-Glo luminescence, 60 min. inhibition, % at 10 µM. actives 0.1% (n = 320,000). AID 2650;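 active = more than half of replicates show inhibition above 20%; inconclusive = some but at most half of replicates above 20% inhibition; inactive = no replicate shows inhibition above 20%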;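 also: GST-tagged GSK-3 alpha with peptide substrate and 25 µM ATP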
Target sequence (P49840 whole entry, looked up): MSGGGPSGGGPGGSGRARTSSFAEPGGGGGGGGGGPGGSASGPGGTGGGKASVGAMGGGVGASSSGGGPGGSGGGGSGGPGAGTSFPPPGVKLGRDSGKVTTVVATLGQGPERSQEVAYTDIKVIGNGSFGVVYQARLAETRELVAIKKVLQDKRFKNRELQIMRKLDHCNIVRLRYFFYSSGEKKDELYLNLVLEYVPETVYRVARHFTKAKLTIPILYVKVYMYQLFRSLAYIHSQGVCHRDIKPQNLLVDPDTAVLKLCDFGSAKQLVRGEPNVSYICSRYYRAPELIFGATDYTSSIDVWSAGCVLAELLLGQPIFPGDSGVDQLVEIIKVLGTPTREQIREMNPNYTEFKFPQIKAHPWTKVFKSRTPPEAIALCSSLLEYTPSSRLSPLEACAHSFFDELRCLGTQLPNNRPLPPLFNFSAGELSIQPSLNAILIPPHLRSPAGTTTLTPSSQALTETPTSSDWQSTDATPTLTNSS
PolyA inhibitor = blocks polyadenylation in yeast reporter cells | S. cerevisiae SKY197-pL101 polyadenylation reporter, beta-gal luminescence; efflux-impaired pdr1/pdr3 knockout yeast; score 100 = 6 SD above DMSO | activity score, % at 12 µM | actives 0.02% (n = 300,000) | AID 1875;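 active = lowest replicate activity score at least 50, where 100 means six control SD above control mean; inconclusive = lowest score under 50 but half or more replicates reach 50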;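 also: yeast exposed to compound for 9 h at 30 °C; higher score means more reporter readthrough which indicates perturbed polyadenylation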
AI-2 QS modul = modulators of Vibrio harveyi AI-2 quorum sensing system. activity change, % at 7.5 µM. Vibrio harveyi JMH597 AI-2 luminescence/OD600 ratio, 9 h; active compounds read low; strain lacks LuxN and CqsS sensors; 0 = neutral-control median. actives 0.4% (n = 300,000); in the data active = activity change below about -75%, passing the limit was not always enough; inconclusive = no clear call, values can overlap the other calls;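 also: luminescence divided by OD600 gain over 9 h not by final OD600 alone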
JMH597 growth = retest: inhibitors of Vibrio harveyi JMH597 growth; shares compounds with AI-2 QS modul; OD600 absorbance, 9 h; lacks LuxN and CqsS sensors; growth inhibition, % at 7.5 µM; actives 1% (n = 750); AID 2726;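 active = every replicate shows growth inhibition above 50%; inconclusive = at least half, but not all, replicates pass that cutoff; inactive = fewer than half of replicates pass it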
BB721 lum counter = retest counter-screen: luminescence loss in constitutive-on quorum sensing strain BB721; shares compounds with AI-2 QS modul; Vibrio harveyi BB721 luminescence, 9 h; inhibition, % at 7.5 µM; actives 95% (n = 750);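 active = inhibition above about 80% in every replicate, not just on average, limit read from the data; inconclusive = at least half of replicates past the limit, but not all; inactive = fewer than half of replicates past the limit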
BB721 growth rt = retest: inhibitors of Vibrio harveyi BB721 growth; AID 2728; growth inhibition, % at 7.5 µM; shares compounds with AI-2 QS modul; actives 3% (n = 750); OD600 absorbance, 9 h;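 active = every replicate shows growth inhibition above 50%; inconclusive = at least half but not all replicates above 50% inhibition; inactive = under half of replicates above 50% inhibition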
AI-2 QS JMH597 = Vibrio harveyi AI-2 signaling luminescence modulation – JMH597 strain, confirmation; shares compounds with AI-2 QS modul; Vibrio harveyi JMH597 AI-2 quorum sensing luminescence, 9 h; luxN and CqsS knockout, AI-2 only; inhibition, % at 7.5 µM; actives 97% (n = 750); AID 2736;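 active = every replicate shows more than 75% inhibition of signal versus neutral control wells; inconclusive = half to three quarters of replicates exceed 75% inhibition; inactive = fewer than half of replicates exceed 75% inhibition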
Each line names hits and unclear results; the compound was inactive in the other large screens (follow-up assays come after a bar, where shown).

COc1ccc(NC(=O)c2cc3ccccn3n2)cc1	none
Clc1cccc(CSc2ccc(-c3cccnc3)nn2)c1	AI-2 QS modul -91.3 | JMH597 growth inactive | BB721 lum counter 97.2 | BB721 growth rt inactive | AI-2 QS JMH597 98.0
Cc1ccccc1COC[C@H](CC(C)C)N1CCN(C(=O)c2cccc(C(F)(F)F)c2)CCC1=O	none (no result: Yeast superoxide)
O=C1CC(C(=O)N2CCc3ccccc32)CN1c1ccc(F)cc1 (stereo not given)	none
Cn1c(=O)c(=O)n(C)c2cc(S(=O)(=O)N3CC(=O)N(CCc4ccccc4)C(=O)C3)ccc21	PolyA inhibitor inconclusive
COc1cc(Cl)c(CN2CCCC(CO)(Cc3cccc(Cl)c3)C2)cc1OC (stereo not given)	none
c1ccc2c(c1)oc1c(Nc3ccc4c(c3)OCO4)ncnc12	none
Cc1cc(Br)ccc1NC(=O)CN(C)C(=O)COc1cccc2c1OC(C)(C)C2	none
N/C(=N\OC(=O)COc1ccccc1)c1cccnc1	AI-2 QS modul -88 | JMH597 growth inactive | BB721 lum counter 95 | BB721 growth rt inactive | AI-2 QS JMH597 97
c1ccc(NCCCNc2ccccc2)cc1	AI-2 QS modul -81 | JMH597 growth inactive | BB721 lum counter 93 | BB721 growth rt inactive | AI-2 QS JMH597 93
Cc1cc(C)cc(OCC(=O)O/N=C(\N)c2cccnc2)c1	AI-2 QS modul -96 (no result: STK33 kinase inh, Yeast superoxide, GSK3A inh) | JMH597 growth inactive | BB721 lum counter 98 | BB721 growth rt inactive | AI-2 QS JMH597 98
CC(Oc1cccc2cccnc12)C(=O)N/N=C/c1ccc2c(c1)OCO2 (stereo not given)	none
C/C(=N/Nc1ccnc2cc(Cl)ccc12)c1ccc(N)cc1	none
CCCCCc1nnc(NC(=O)Cn2cnc3ccccc3c2=O)s1	AI-2 QS modul -93.8 | JMH597 growth inactive | BB721 lum counter 98.1 | BB721 growth rt inactive | AI-2 QS JMH597 98.7
O=C(CSc1nccn1Cc1ccccc1)NC1CCCC1	none
Cc1ccc(CNc2oc(-c3ccco3)nc2C#N)cc1	AI-2 QS modul -86.5 | JMH597 growth inactive | BB721 lum counter 94.9 | BB721 growth rt inactive | AI-2 QS JMH597 97.6
CC(C)C(=O)OCc1cn(-c2ccc(Cl)c(Cl)c2)nn1	AI-2 QS modul -82 | JMH597 growth inactive | BB721 lum counter 95 | BB721 growth rt inactive | AI-2 QS JMH597 96
CCOc1ccc(N2C(=O)C3Sc4[nH]c(=O)sc4C(c4ccc(OC)c(OC)c4)C3C2=O)cc1 (stereo not given)	none
Cc1cccc(OCC(=O)O/N=C(\N)c2ccccn2)c1	AI-2 QS modul -91 | JMH597 growth inactive | BB721 lum counter 93 | BB721 growth rt inactive | AI-2 QS JMH597 96
O=C(Nc1ccc(Oc2ccccc2)cc1)C1CC1	AI-2 QS modul -87.2 | JMH597 growth inactive | BB721 lum counter 98.5 | BB721 growth rt 58.7 | AI-2 QS JMH597 96.4
N/C(=N\OC(=O)COc1ccc(Br)cc1)c1cccnc1	none
CCOC(=O)CNC(=O)CSc1nc(Cc2ccccc2)nc2ccccc12	none
CC(=O)Nc1nc(-c2ccc([N+](=O)[O-])cc2)cs1	none
Cc1cccc(C)c1NC(=O)C(C)N1CCCCC1 (stereo not given)	none
Cc1nc2ccc(S(=O)(=O)NCC(=O)N3CCN(c4ccccc4)CC3)cc2s1	none
Cc1cc(C)c(S(=O)(=O)NCc2cccnc2)c(C)c1	none
CN(C)S(=O)(=O)c1ccc(NC(=O)CN2CCc3ccccc32)cc1	AI-2 QS modul -92 | JMH597 growth inactive | BB721 lum counter 96 | BB721 growth rt inactive | AI-2 QS JMH597 97
COc1ccc(CCNC(=O)CSc2nc3[nH]ncc3c(=O)n2-c2ccc(Cl)cc2Cl)cc1OC	none
CC(=O)Nc1cccc(CP(=O)(c2ccccc2)c2ccccc2)c1	none
O=C(CCN1C(=O)c2ccccc2C1=O)C1=NN[C@@H]2C(=O)N(c3ccc4c(c3)OCO4)C(=O)[C@H]12	none
CCCc1ccc(S(=O)(=O)N(C)S(=O)(=O)c2ccc(F)cc2)cc1	AI-2 QS modul inconclusive | JMH597 growth inactive | BB721 lum counter inactive | BB721 growth rt inactive | AI-2 QS JMH597 99
Cc1c(C)c2cc(Cl)c(OCC(=O)N3CCN(c4ccc(F)cc4)CC3)cc2oc1=O	none
CC1(C)Oc2ccc3ccc(=O)oc3c2-c2cnoc21	none
COc1ccc(/C=C/C(=O)Oc2cc(O)cc(O)c2)cc1	AI-2 QS modul -94.8 | JMH597 growth inactive | BB721 lum counter 98.2 | BB721 growth rt inactive | AI-2 QS JMH597 98.7
Cc1ccc2nc(NC(=O)COC(=O)c3ccco3)sc2c1	AI-2 QS modul -91.6 | JMH597 growth inactive | BB721 lum counter 97.6 | BB721 growth rt inactive | AI-2 QS JMH597 98.5
CCOC(=O)Nc1ccc(Oc2ccccc2)cc1	AI-2 QS modul -94.9 | JMH597 growth inactive | BB721 lum counter 99.3 | BB721 growth rt inactive | AI-2 QS JMH597 99.4
O=C(Nc1ccc(Nc2ccccc2)cc1)c1ccc(Cl)cc1[N+](=O)[O-]	AI-2 QS modul -86 | JMH597 growth inactive | BB721 lum counter inconclusive | BB721 growth rt inactive | AI-2 QS JMH597 91
O=C(NCC1CCCO1)c1cc(-c2ccc(F)cc2)no1 (stereo not given)	none
N#Cc1nc(-c2ccccc2F)oc1NCc1ccccc1	AI-2 QS modul -90.1 | JMH597 growth inactive | BB721 lum counter 95.8 | BB721 growth rt inactive | AI-2 QS JMH597 97.2
O=C(CNC(=O)Cc1ccc(Cl)cc1)NCc1ccco1	none
NS(=O)(=O)c1ccc(NC(=O)CN2C(=O)c3ccccc3C2=O)cc1	AI-2 QS modul -84.1 | JMH597 growth inactive | BB721 lum counter 93.0 | BB721 growth rt inactive | AI-2 QS JMH597 95.6
Cc1cc(NC(=O)CSc2nnc(C(F)(F)F)n2C)no1	none (no result: GSK3beta inhib, PolyA inhibitor, AI-2 QS modul)
CCc1nnc(NC(=O)CSc2ccc(-c3cccs3)nn2)s1	AI-2 QS modul -88.6 | JMH597 growth inactive | BB721 lum counter 96.8 | BB721 growth rt inactive | AI-2 QS JMH597 97.9
COc1ccc(NC(=O)CSc2nc3ncccc3[nH]2)cc1OC	none
CCCCc1nnc(NC(=O)Cn2cnc3ccccc3c2=O)s1	AI-2 QS modul -94.8 | JMH597 growth inactive | BB721 lum counter 99.1 | BB721 growth rt inactive | AI-2 QS JMH597 99.4
CC(=O)c1cc(CN2CCC(C(=O)Nc3ccc(-n4nc(C)cc4C)cc3)CC2)cs1	none
